For one assay, the target named is T1, Caspase-3 (Homo sapiens) (UniProt P42574).
T1 sequence (whole entry): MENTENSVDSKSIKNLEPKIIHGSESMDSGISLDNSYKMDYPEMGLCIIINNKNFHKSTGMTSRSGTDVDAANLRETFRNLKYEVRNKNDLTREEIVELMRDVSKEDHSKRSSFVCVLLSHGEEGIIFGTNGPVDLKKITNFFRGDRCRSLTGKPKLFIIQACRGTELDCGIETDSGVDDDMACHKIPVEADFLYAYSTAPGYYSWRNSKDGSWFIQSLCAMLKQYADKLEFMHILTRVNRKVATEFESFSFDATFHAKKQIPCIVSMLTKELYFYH
Kind of assay: Inhibition of caspase3 activity in camptothecin-induced apoptotic Jurkat T cells at 2 uM. It is filed as functional, cell-based. An outline of the steps:
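Jurkat cells (1 × 10⁵ cells/mL) preincubated 30 min at 37 °C, given inhibitor for 2 h, then 2 µM camptothecin for 4 h. Lysed by freeze–thaw cycles, spun at 12000g. Lysate assayed with 100 µM Ac-DEVD-AMC in HEPES pH 7.0, sucrose, CHAPS and DTT. AMC fluorescence (ex 360/em 460 nm) read 20 min at room temperature, normalised to Bradford protein.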

A further assay concerns the target T2, Caspase-3 (Homo sapiens, UniProt P42574).
T2 sequence (P42574 whole entry): T1 sequence (whole entry)
Kind of assay: Inhibition of caspase3.

In another assay the target is Calpain 1 (Homo sapiens, UniProt P07384). Kind of assay: Inhibition of calpain1. The class given is protein-complex assay. A digest of the protocol: (§1)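 Enzymes (caspases 2, 6 and 7; proteasome, trypsin, thrombin, papain, calpain-I) preincubated with inhibitor 30 min in their own buffer at optimal pH. Substrates at 10–100 µM, assayed at 35 °C. pNA release followed at 405 nm for 1–3 min; initial hydrolysis rate taken.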

The test system of a further assay is Proteasome. Kind of assay: Inhibition of proteasome. It is filed as subcellular. An outline of the steps: as §1
The target of another assay is T3, Papain (Carica papaya, UniProt P00784).
T3 sequence (P00784 whole entry): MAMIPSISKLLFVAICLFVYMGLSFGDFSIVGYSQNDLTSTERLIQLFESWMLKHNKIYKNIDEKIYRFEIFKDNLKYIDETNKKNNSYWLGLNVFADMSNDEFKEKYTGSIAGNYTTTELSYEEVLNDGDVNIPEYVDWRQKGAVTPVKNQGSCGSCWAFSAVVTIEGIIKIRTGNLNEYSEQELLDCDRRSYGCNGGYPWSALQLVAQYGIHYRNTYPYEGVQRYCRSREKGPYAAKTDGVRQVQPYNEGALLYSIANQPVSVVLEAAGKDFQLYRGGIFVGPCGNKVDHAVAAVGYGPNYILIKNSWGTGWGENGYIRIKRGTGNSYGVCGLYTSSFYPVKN
Kind of assay: Inhibition of papain. An outline of the steps: as §1

The next assay has as its target Trypsin (Homo sapiens, UniProt P07477+P07478+P35030). Kind of assay: Inhibition of trypsin. It is filed as protein assay. An outline of the steps:
as §1

In a further assay the target is Prothrombin (Homo sapiens, UniProt P00734). Kind of assay: Inhibition of thrombin. An outline of the steps: as §1
The target in a further assay is T4, Caspase-2 (Homo sapiens, UniProt P42575).
T4 sequence (P42575 whole entry): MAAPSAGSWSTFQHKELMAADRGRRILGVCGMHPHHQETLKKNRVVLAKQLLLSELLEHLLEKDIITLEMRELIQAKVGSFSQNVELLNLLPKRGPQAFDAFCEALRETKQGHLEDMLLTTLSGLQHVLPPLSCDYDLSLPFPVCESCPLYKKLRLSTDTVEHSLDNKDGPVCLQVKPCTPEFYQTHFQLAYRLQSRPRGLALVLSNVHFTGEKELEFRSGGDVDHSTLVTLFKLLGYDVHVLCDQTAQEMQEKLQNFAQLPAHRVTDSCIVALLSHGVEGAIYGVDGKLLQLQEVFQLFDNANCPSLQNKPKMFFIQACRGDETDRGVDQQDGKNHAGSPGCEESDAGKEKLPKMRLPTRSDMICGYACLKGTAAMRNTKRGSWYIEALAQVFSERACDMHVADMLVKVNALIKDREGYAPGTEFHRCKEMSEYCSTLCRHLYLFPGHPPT
Kind of assay: Inhibition of caspase2. A digest of the protocol: as §1

The target in another assay is T5, Caspase-6 (Homo sapiens, UniProt P55212).
T5 sequence (P55212 whole entry): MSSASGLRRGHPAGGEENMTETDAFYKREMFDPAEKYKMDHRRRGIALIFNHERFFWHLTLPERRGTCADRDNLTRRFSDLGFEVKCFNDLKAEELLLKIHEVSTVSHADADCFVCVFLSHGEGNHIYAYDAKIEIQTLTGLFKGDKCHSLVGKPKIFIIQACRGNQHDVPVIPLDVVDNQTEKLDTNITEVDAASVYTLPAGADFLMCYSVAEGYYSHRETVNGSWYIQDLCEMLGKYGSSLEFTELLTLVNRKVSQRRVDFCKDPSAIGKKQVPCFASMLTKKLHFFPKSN
Kind of assay: Inhibition of caspase6. An outline of the steps: as §1

The target of a further assay is T6, Caspase-7 (Homo sapiens, UniProt P55210).
T6 sequence (P55210 whole entry): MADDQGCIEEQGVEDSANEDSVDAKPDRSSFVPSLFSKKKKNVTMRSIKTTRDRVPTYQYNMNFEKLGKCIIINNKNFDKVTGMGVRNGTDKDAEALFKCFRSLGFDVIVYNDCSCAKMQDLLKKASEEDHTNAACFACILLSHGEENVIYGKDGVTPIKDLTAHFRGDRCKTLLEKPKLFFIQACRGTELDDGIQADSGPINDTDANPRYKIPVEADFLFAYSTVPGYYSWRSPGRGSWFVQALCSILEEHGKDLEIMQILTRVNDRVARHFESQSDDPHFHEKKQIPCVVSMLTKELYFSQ
Kind of assay: Inhibition of caspase7. A digest of the protocol:
as §1

Another assay deals with Caspase-8 (Homo sapiens, UniProt Q14790). Kind of assay: Inhibition of caspase8.
For the next assay, the system named is Rattus norvegicus. Kind of assay: Decrease in infarct volume of ischemic damage in transient MCA occlusion model of Sprague-Dawley rat at 1 mg/kg, sc. It is filed as functional. More on the design: scale not given: the % may be the effect or the level left. An outline of the steps:
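Male Sprague-Dawley rats (200–240 g); transient MCA occlusion for 1.5 h. Drug in DMSO given sc at 0.5 mL/kg, 5 min after occlusion start. Sacrifice at 24 h; 2 mm coronal slices stained with TTC. Infarct volume corrected by indirect method (contralateral minus intact ipsilateral area); n=8 per group, mean ± SE vs saline-treated animals, one-way ANOVA with Dunnett's test.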

Active and inactive are the calls of the source. No cut-off for these calls is given here. Peptide text beside a SMILES is read from it. * marks the point of attachment. Cbz = O=C(OCc1ccccc1)*; CH2F = FC* A value given as a limit tells only on which side of the number the result lay.

Caspase-8, sequence (Q14790 217-374 limits assumed): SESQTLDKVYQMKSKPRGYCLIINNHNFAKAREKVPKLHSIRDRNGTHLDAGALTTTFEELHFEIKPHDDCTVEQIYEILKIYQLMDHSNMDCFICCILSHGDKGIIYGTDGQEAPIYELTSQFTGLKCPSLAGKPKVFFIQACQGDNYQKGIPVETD
Caspase-8, sequence (Q14790 385-479 limits assumed): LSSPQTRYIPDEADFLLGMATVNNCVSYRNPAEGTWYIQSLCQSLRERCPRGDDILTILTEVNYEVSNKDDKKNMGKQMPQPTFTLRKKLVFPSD
Calpain 1, sequence (P04632 whole entry): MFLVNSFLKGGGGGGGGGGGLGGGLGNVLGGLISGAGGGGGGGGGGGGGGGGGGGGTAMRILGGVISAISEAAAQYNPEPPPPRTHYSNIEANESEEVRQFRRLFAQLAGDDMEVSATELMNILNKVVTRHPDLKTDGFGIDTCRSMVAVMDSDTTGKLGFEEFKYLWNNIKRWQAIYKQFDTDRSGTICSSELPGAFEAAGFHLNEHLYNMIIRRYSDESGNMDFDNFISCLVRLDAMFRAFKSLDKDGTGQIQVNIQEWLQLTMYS
Calpain 1, sequence (P07384 whole entry): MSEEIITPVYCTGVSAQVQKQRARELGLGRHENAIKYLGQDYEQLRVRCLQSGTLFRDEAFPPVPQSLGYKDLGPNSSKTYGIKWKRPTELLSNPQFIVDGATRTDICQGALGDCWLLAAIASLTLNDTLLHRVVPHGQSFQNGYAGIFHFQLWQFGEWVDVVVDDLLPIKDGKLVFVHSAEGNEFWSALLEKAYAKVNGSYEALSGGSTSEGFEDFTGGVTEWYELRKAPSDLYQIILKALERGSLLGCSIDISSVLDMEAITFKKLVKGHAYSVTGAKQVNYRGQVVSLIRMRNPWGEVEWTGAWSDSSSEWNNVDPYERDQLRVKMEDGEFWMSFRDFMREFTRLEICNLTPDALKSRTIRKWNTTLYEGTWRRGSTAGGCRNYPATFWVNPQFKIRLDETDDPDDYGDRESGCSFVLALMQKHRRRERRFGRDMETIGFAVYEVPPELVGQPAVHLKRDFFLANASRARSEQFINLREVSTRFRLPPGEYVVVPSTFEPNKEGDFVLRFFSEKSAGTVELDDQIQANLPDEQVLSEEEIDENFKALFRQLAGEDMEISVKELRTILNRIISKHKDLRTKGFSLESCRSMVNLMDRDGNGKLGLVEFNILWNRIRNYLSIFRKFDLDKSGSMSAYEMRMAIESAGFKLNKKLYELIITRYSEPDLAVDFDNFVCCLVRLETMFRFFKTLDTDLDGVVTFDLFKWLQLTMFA

As to `CC(C)[C@H](NC(=O)OCc1ccccc1)C(=O)N[C@@H](C)C(=O)N[C@@H](CC(=O)O)C(=O)CF` (Cbz-Val-Ala-Asp-CH2F), the Activity on Caspase-3 (Homo sapiens) is 3.6 RFU/µg/min.
As for `O=C(CCCl)Nc1ccc2c(c1)C(=O)C(=O)NC2=O`, the IC50 against Caspase-3 was 83 nM; on Calpain 1, above 5000 nM; in the assay on Proteasome, above 5000 nM; on Papain, above 5000 nM; at Trypsin, above 5000 nM; against Prothrombin it was above 5000 nM. Moreover, the half-maximal inhibitory concentration (IC50) against Caspase-2 was 530 nM; on Caspase-6, 283 nM; on Caspase-7, 139 nM; at Caspase-8, 575 nM.
In turn, `COc1ccccc1NC(=O)CCC(=O)Nc1ccc2c(c1)C(=O)C(=O)NC2=O` gave an Activity in the assay on Rattus norvegicus (route subcutaneous) of 77%. Also, the IC50 was 113 nM against Caspase-3; above 5000 nM on Calpain 1; above 5000 nM in the assay on Proteasome; above 5000 nM on Papain; above 5000 nM against Trypsin; above 5000 nM against Prothrombin. Moreover, the IC50 against Caspase-2 came out at 537 nM; on Caspase-6, 137 nM; on Caspase-7 it was 218 nM; at Caspase-8 it was 835 nM.
For the compound `O=C(O)CCC(=O)Nc1ccc2c(c1)C(=O)C(=O)NC2=O`, the concentration for half-maximal inhibition (IC50) against Caspase-3 is 68 nM; against Calpain 1, above 5000 nM; with Proteasome, above 5000 nM; at Papain, above 5000 nM; at Trypsin, above 5000 nM; against Prothrombin, above 5000 nM. Further, the IC50 against Caspase-2 was 859 nM; against Caspase-6, 201 nM; on Caspase-7, 136 nM; against Caspase-8 it was 1120 nM.
Consider `CC(=O)N[C@@H](CC(=O)O)C(=O)N[C@@H](CCC(=O)O)C(=O)N[C@H](C(=O)N[C@H](C=O)CC(=O)O)C(C)C`, for which the Activity at Caspase-3 (Homo sapiens) stood at 3.4 RFU/µg/min.
As for `CC(=O)OC(C(=O)Nc1cccc2c1C(=O)C(=O)NC2=O)c1ccccc1` (configuration not stated), the half-maximal inhibitory concentration (IC50) is 40 nM at Caspase-3; above 5000 nM at Calpain 1; above 5000 nM with Proteasome; above 5000 nM against Papain; above 5000 nM at Trypsin; above 5000 nM against Prothrombin. Also, the half-inhibitory concentration (IC50) on Caspase-2 came out at 233 nM; at Caspase-6, 216 nM; against Caspase-7 it was 63 nM; at Caspase-8 it was 425 nM.
For the compound `O=C1NC(=O)c2cc(NC(=O)c3ccc([N+](=O)[O-])cc3)ccc2C1=O`, the half-inhibitory concentration (IC50) on Caspase-3 is 1380 nM; against Calpain 1, above 5000 nM; in the assay on Proteasome, above 5000 nM; on Papain it was above 5000 nM; at Trypsin it was above 5000 nM; on Prothrombin, above 5000 nM. Further, the IC50 on Caspase-2 was determined as 5670 nM; on Caspase-6, 2850 nM; at Caspase-7 it was 2710 nM; at Caspase-8, 24700 nM.
As for `O=C1NC(=O)c2ccccc2C1=O`, the outcome in the assay with Rattus norvegicus was inactive. Further, the IC50 on Calpain 1 is above 5000 nM; with Proteasome it was above 5000 nM; at Papain it was above 5000 nM; on Trypsin, above 5000 nM; against Prothrombin it was above 5000 nM; at Caspase-2 it was 1530 nM. Further, the IC50 against Caspase-6 worked out at 474 nM; against Caspase-7, 386 nM.
As to `O=C(CCC(=O)N1CCCCC1)Nc1ccc2c(c1)C(=O)C(=O)NC2=O`, the half-maximal inhibitory concentration (IC50) is 25 nM against Caspase-3; above 5000 nM on Calpain 1; above 5000 nM in the assay on Proteasome; above 5000 nM against Papain; above 5000 nM on Trypsin; above 5000 nM on Prothrombin. Moreover, the IC50 at Caspase-2 was 231 nM; at Caspase-6, 124 nM; against Caspase-7, 64 nM; against Caspase-8 it was 288 nM.

As usually defined, the IC50 is the concentration that gives 50% inhibition.

The values are drawn from ChEMBL document CHEMBL1138183, “Design, synthesis, and biological evaluation of isoquinoline-1,3,4-trione derivatives as potent caspase-3 inhibitors” (J Med Chem, 2006).
